High-throughput results as filed in PubChem.
Most compounds without a hit are left out; they make up all but 4.8% or so of the library.
pPAFAH inh = inhibitors of human plasma PAF acetylhydrolase (pPAFAH); Q13093; recombinant pPAFAH, FP-rhodamine probe fluorescence polarization; inhibition, % at 3.39 µM; hit rate 1.5% among 330,000; AID 463082;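 active = inhibition above the mean inhibition across the screen plus 3 SD, cut at about 25% in these data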;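 note: inhibitors block binding of the rhodamine activity-based probe so polarization drops; 0% = enzyme with DMSO and 100% = wells lacking pPAFAH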
NR3A LBD binder = modulators (binders) of human NR3A ligand-binding domain; NR3A LBD differential scanning fluorimetry, Tm shift; 0% = protein alone, 100% = glycine-bound protein; Tm shift relative to glycine control, % at 25 µM; hit rate 2.5% among 340,000; AID 1259313;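 active = melting temperature shift of at least 10% of the positive control shift, at one fixed dose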
PAFAH1B3 inh = PAFAH1B3 (human) inhibition | Q15102 | recombinant PAFAH1B3, FP-rhodamine probe, fluorescence polarization | inhibition, % at 3.39 µM | hit rate 0.28% among 340,000;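 active = inhibition above the screen-wide average of all tested compounds plus 3 SD, cut at about 25% in these data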;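 note: 0% = enzyme with DMSO only and 100% = wells lacking PAFAH1B3 protein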
PAFAH1B2 FP inh = PAFAH1B2 (human) inhibition. inhibition, % at 3.39 µM. recombinant PAFAH1B2, FP-rhodamine activity probe, fluorescence polarization. P68402. AID 492953. hit rate 1.2% among 340,000;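 active = inhibition above the mean of all tested compounds plus 3 SD, cut at about 24% in these data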;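 note: 0% = enzyme with DMSO and 100% = wells lacking PAFAH1B2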
Target sequence (P68402 whole entry, looked up): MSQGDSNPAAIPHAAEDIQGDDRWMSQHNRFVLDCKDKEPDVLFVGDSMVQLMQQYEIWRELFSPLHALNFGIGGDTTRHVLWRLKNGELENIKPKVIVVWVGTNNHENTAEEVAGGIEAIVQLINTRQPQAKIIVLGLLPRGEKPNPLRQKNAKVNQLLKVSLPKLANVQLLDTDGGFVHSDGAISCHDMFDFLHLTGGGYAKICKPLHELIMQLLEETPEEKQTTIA
PAFAH2 inh = PAFAH2 (human) inhibition; recombinant PAFAH2, FP-rhodamine activity probe, fluorescence polarization; inhibition, % at 3.39 µM; hit rate 0.99% among 340,000; AID 492956;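 active = inhibition above the mean over all tested compounds plus 3 SD, cut at about 30% in these data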;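 note: inhibitors block probe labeling of enzyme so polarization drops; 0% = enzyme with DMSO and 100% = wells lacking PAFAH2 protein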
UCH37 DUB inh = human UCH37 deubiquitinating enzyme inhibition; Q9Y5K5; purified proteasome/UCH37, Ub-AMC cleavage fluorescence; inhibition, % (no concentration beside the values); hit rate 0.33% among 330,000; AID 588478;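 active = mean inhibition over replicate wells above about 20%, limit read from the data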;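 note: 0% = compound-free wells with enzyme and 100% = wells lacking proteasome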
Target sequence (Q9Y5K5 whole entry, looked up): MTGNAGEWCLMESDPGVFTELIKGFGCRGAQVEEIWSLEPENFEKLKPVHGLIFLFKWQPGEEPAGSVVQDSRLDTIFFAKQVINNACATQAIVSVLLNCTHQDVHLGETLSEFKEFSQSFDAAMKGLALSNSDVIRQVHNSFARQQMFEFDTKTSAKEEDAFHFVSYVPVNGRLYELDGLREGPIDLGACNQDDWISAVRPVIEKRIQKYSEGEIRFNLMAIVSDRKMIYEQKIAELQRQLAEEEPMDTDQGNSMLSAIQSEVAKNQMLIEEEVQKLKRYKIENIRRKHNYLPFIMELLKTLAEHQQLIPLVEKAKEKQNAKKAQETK
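Material: human UCH37 enzyme supplied as purified proteasome complex / Amount: 0.15 nM proteasome as dispensed / Buffer or medium: pH 7.4 Tris-HCl (50 mM) with ovalbumin, ATP-MgCl2, DTT / Times: preincubation 30 min, reaction 25 min, room temperature / Technique: AMC fluorescence from Ub-AMC cleavage, excitation 355 nm, emission 460 nm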
An asterisk follows results filed as active.

Cc1ccc(S(=O)(=O)c2c(N)n(-c3ccccc3)c3nc4ccccc4nc23)cc1 was read as pPAFAH inh -2, NR3A LBD binder -5, PAFAH1B3 inh -2, PAFAH1B2 FP inh -3 and PAFAH2 inh -7.
For O=C(CSc1nnc(COc2ccc(Cl)cc2)o1)NC1CC2CCC1C2 (centres undefined) the results were pPAFAH inh 10, NR3A LBD binder -1, PAFAH1B3 inh 5, PAFAH1B2 FP inh 24*, PAFAH2 inh 2 and UCH37 DUB inh 3.
For CCOc1ccccc1-c1nc(-c2ccc(NC(=O)Cc3ccc(OC)cc3)cc2)no1 the results were pPAFAH inh -4, NR3A LBD binder 8, PAFAH1B3 inh -4, PAFAH1B2 FP inh -3, PAFAH2 inh -9 and UCH37 DUB inh 3.
`O=C(Nc1ccccc1)Nc1nc(-c2ccc(F)cc2)cs1` gave pPAFAH inh 3, NR3A LBD binder 6, PAFAH1B3 inh -4, PAFAH1B2 FP inh -5, PAFAH2 inh 4 and UCH37 DUB inh 1.
`COc1ccc(C(=O)ON=C(C)c2nccs2)cc1` gave UCH37 DUB inh 4.
`CCN(CC)c1ccc(C=NNC(=O)C(O)c2ccccc2)cc1` (centres undefined) gave UCH37 DUB inh -232.
Screening COc1ccccc1C(=O)NN=C(C)c1ccc(NC(=O)Cc2ccccc2)cc1 returned UCH37 DUB inh inactive.
O=[N+]([O-])c1ccc(N2CCCC2)cc1NC(c1ccccc1)c1ccccc1 was read as pPAFAH inh -4, NR3A LBD binder 14*, PAFAH1B3 inh 0, PAFAH1B2 FP inh 1, PAFAH2 inh 0 and UCH37 DUB inh 10.
Screening CCOC(=O)COc1cc(-n2c(=S)[nH]c3cc(OC)c(OC)cc3c2=O)c(Cl)cc1Cl returned pPAFAH inh 1, NR3A LBD binder 13*, PAFAH1B3 inh -3, PAFAH1B2 FP inh 5, PAFAH2 inh 0 and UCH37 DUB inh 2.
COc1ccc(C(=O)C(C#N)=NNc2ccccc2[N+](=O)[O-])cc1 was read as UCH37 DUB inh 6.
COc1ccc(/C=C2\SC(=S)N(CCC(=O)Nc3ccccc3C(=O)O)C2=O)cc1 was read as pPAFAH inh -3, NR3A LBD binder -16, PAFAH1B3 inh 8, PAFAH1B2 FP inh -4, PAFAH2 inh 1 and UCH37 DUB inh 8.
`O=C(/C=C/c1cccc(Cl)c1)Nn1c(-c2cccs2)nc2ccccc2c1=O` gave pPAFAH inh -8, NR3A LBD binder 17*, PAFAH1B3 inh 3, PAFAH1B2 FP inh -4, PAFAH2 inh -4 and UCH37 DUB inh 6.
`COc1cc(C(=O)NCC2CCCO2)ccc1OCc1ccc(Cl)cc1` (centres undefined) gave pPAFAH inh 5, NR3A LBD binder 1, PAFAH1B3 inh 5, PAFAH1B2 FP inh 9, PAFAH2 inh 4 and UCH37 DUB inh 6.
Screening CC(C)(C)OC(=O)NN=Cc1c[nH]c2ccccc12 returned UCH37 DUB inh 4.
For CN(C)c1ccc(/C=C/C(=O)c2ccc(O)cc2)cc1 the results were NR3A LBD binder 12*, PAFAH1B3 inh -8, PAFAH1B2 FP inh -3 and PAFAH2 inh -15.
For COc1ccc(CNC(=S)NN=Cc2ccc(O)c(OC)c2)cc1 the results were UCH37 DUB inh 0.
`CC(=NNC(=S)NC(C)C)c1ccco1` gave UCH37 DUB inh 4.
Screening COc1ccc(NC(=O)Nc2nc3c(s2)CCCC3)cc1 returned pPAFAH inh 8, NR3A LBD binder 22*, PAFAH1B3 inh 15, PAFAH1B2 FP inh 7, PAFAH2 inh 5 and UCH37 DUB inh 0.
CCCN(C(=O)COC(=O)CNC(=O)c1ccc2ccccc2c1)c1c(N)n(Cc2ccccc2)c(=O)[nH]c1=O was read as pPAFAH inh 8, NR3A LBD binder 21*, PAFAH1B3 inh 3, PAFAH1B2 FP inh 3, PAFAH2 inh 4 and UCH37 DUB inh -1.
Screening COc1ccc(C=NNC(=O)c2ccc(-n3cnnn3)cc2)cc1 returned UCH37 DUB inh -73.
Cn1c(CNC(=O)CCNC(=O)c2cccc(Cl)c2)cc(=O)n(C)c1=O was read as pPAFAH inh 4, NR3A LBD binder 12*, PAFAH1B3 inh 10, PAFAH1B2 FP inh 6, PAFAH2 inh -3 and UCH37 DUB inh 1.
Screening O=C(CNCCC1=CCCCC1)Nc1ccc(N2CCCCCC2)cc1 returned pPAFAH inh 32*, NR3A LBD binder -4, PAFAH1B3 inh -2, PAFAH1B2 FP inh 8, PAFAH2 inh 11 and UCH37 DUB inh 6.
Fc1ccc(-c2nc3nc4ccccc4nc3n2Cc2ccco2)cc1 was read as pPAFAH inh -1, NR3A LBD binder 21*, PAFAH1B3 inh 8, PAFAH1B2 FP inh 0, PAFAH2 inh -8 and UCH37 DUB inh -17.
For COc1cccc(NC(=O)Nc2nc(SC)ns2)c1 the results were pPAFAH inh 4, NR3A LBD binder 12*, PAFAH1B3 inh -6, PAFAH1B2 FP inh 1, PAFAH2 inh 3 and UCH37 DUB inh 5.
For CCCc1cc(-c2[nH]ncc2-c2ccc(C(=O)OCC)o2)c(O)cc1O the results were pPAFAH inh 14, NR3A LBD binder -1, PAFAH1B3 inh 13, PAFAH1B2 FP inh 4, PAFAH2 inh 9 and UCH37 DUB inh -34.
O=C(Cc1ccc(Br)cc1)Nc1ncc([N+](=O)[O-])s1 was read as pPAFAH inh 15, NR3A LBD binder 4, PAFAH1B3 inh 12, PAFAH1B2 FP inh 35*, PAFAH2 inh 11 and UCH37 DUB inh 6.
`CC(=NNC(=O)c1nnn(-c2nonc2N)c1-c1ccc(Cl)c(Cl)c1)c1ccncc1` gave UCH37 DUB inh 2.
For O=C(NN=Cc1ccccc1F)NC1CCCCC1 the results were UCH37 DUB inh 3.
`COC(=O)Nc1nc(-c2ccccc2)c(C(=O)c2ccc(Cl)cc2)s1` gave pPAFAH inh 2, NR3A LBD binder -4, PAFAH1B3 inh 5, PAFAH1B2 FP inh 9, PAFAH2 inh 10 and UCH37 DUB inh 4.
Screening CN(C)S(=O)(=O)c1cc(NC(=O)CSc2nn(-c3ccc(Cl)cc3)c(=S)s2)ccc1Cl returned pPAFAH inh -11, NR3A LBD binder 16*, PAFAH1B3 inh -73, PAFAH1B2 FP inh -25, PAFAH2 inh -80 and UCH37 DUB inh 4.
`O=c1c2ccccc2nc(COc2ccccc2)n1/N=C/c1cc([N+](=O)[O-])ccc1O` gave pPAFAH inh 26*, NR3A LBD binder 22*, PAFAH1B3 inh 6, PAFAH1B2 FP inh -1 and PAFAH2 inh -12.
